# Laboratory results taken from ChEMBL document CHEMBL3045677, “Sulfonamide-1,2,4-thiadiazole derivatives as antifungal and antibacterial agents: synthesis, biological evaluation, lipophilicity, and conformational studies” (2010).
# Test system: Escherichia coli
# Experiment: Antibacterial activity against Escherichia coli ATCC 35210 at […] degC measured after 72 hr by microdilution method
# Format: functional
# Conditions: ATCC 35210, 72 h
# How it was run: (§1)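 Bactericidal endpoint: after the 24 h broth microdilution (1.0×10⁴ CFU per well, LB broth, […] °C), wells were serially subcultured into plates of fresh broth and incubated a further 72 h. MBC was the lowest concentration with no visible growth, taken as 99.5% killing of the original inoculum.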
row,Compound,MBC
1,COc1cc(Cc2nnc(Nc3ccccc3)s2)c(S(=O)(=O)N2CCCC2)cc1OC,43.4 µM

# Test system: Micrococcus flavus
# Experiment: Antibacterial activity against Micrococcus flavus ATCC 10240 at […] degC measured after 24 hr by microdilution method
# Format: functional
# Conditions: ATCC 10240, 24 h
# How it was run: (§2)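 Bacteria suspended in sterile saline at 1.0×10⁵ CFU/ml and added at 1.0×10⁴ CFU per well to LB broth with compound (1 mg/ml) in 96-well plates. Incubated 24 h at […] °C. MIC was the lowest concentration without visible growth under a binocular microscope. OD 655 nm was read against a blank and a positive control.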
row,MIC,Compound
1,10.9 µM,COc1cc(Cc2nnc(Nc3ccccc3)s2)c(S(=O)(=O)N2CCCC2)cc1OC

# Test system: Bacillus cereus
# Experiment: Antibacterial activity against clinical isolate Bacillus cereus at […] degC measured after 72 hr by microdilution method
# Format: functional
# Conditions: not given
# How it was run: as §1
row,Compound,MBC
1,COc1cc(Cc2nnc(Nc3ccccc3)s2)c(S(=O)(=O)N2CCCC2)cc1OC,21.7 µM

# Test system: Pseudomonas aeruginosa
# Experiment: Antibacterial activity against Pseudomonas aeruginosa ATCC 27853 at […] degC measured after 72 hr by microdilution method
# Format: functional
# Conditions: ATCC 27853, 72 h
# How it was run: as §1
row,Compound,MBC
1,COc1cc(Cc2nnc(Nc3ccccc3)s2)c(S(=O)(=O)N2CCCC2)cc1OC,43.4 µM

# Test system: Proteus mirabilis
# Experiment: Antibacterial activity against Proteus mirabilis at […] degC measured after 24 hr by microdilution method
# Format: functional
# Conditions: not given
# How it was run: as §2
row,MIC,Compound
1,21.7 µM,COc1cc(Cc2nnc(Nc3ccccc3)s2)c(S(=O)(=O)N2CCCC2)cc1OC

# Test system: Listeria monocytogenes
# Experiment: Antibacterial activity against Listeria monocytogenes NCTC 7973 at […] degC measured after 24 hr by microdilution method
# Format: functional
# Conditions: NCTC 7973, 24 h
# How it was run: as §2
row,MIC,Compound
1,21.7 µM,COc1cc(Cc2nnc(Nc3ccccc3)s2)c(S(=O)(=O)N2CCCC2)cc1OC

# Test system: Bacillus cereus
# Experiment: Antibacterial activity against clinical isolate Bacillus cereus at […] degC measured after 24 hr by microdilution method
# Format: functional
# Conditions: not given
# How it was run: as §2
row,MIC,Compound
1,10.9 µM,COc1cc(Cc2nnc(Nc3ccccc3)s2)c(S(=O)(=O)N2CCCC2)cc1OC

# Test system: Staphylococcus aureus
# Experiment: Antibacterial activity against Staphylococcus aureus ATCC 6538 at […] degC measured after 24 hr by microdilution method
# Format: functional
# Conditions: ATCC 6538, 24 h
# How it was run: as §2
row,MIC,Compound
1,21.7 µM,COc1cc(Cc2nnc(Nc3ccccc3)s2)c(S(=O)(=O)N2CCCC2)cc1OC

# Test system: Aspergillus fumigatus
# Experiment: Antifungal activity against plant isolate Aspergillus fumigatus at 28 degC measured after 72 hr by microdilution method
# Format: functional
# Conditions: not given
# How it was run: (§3)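 Fungi were kept on malt agar at 4 °C. Spores were washed off with sterile 0.85% saline containing 0.1% Tween 80 and adjusted to about 1.0×10⁵ per well. Compounds were dissolved in DMSO (1 mg/ml stock) and serially diluted in malt broth with inoculum in 96-well plates, 72 h at 28 °C, for MIC. MFC came from subculture into fresh broth for a further 72 h at 28 °C.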
Compound,MFC,MIC
COc1cc(Cc2nnc(Nc3ccccc3)s2)c(S(=O)(=O)N2CCCC2)cc1OC,43.4 µM,21.7 µM

# Test system: Fulvia fulva
# Experiment: Antifungal activity against Passalora fulva TK5318 at 28 degC measured after 72 hr by microdilution method
# Format: functional
# Conditions: TK5318, 72 h
# How it was run: as §3
MIC,Compound,MFC
10.9 µM,COc1cc(Cc2nnc(Nc3ccccc3)s2)c(S(=O)(=O)N2CCCC2)cc1OC,21.7 µM

# Test system: Salmonella typhimurium
# Experiment: Antibacterial activity against Salmonella enterica subsp. enterica serovar Typhimurium ATCC 13311 at […] degC measured after 24 hr by microdilution method
# Format: functional
# Conditions: ATCC 13311, 24 h
# How it was run: as §2
row,MIC,Compound
1,10.9 µM,COc1cc(Cc2nnc(Nc3ccccc3)s2)c(S(=O)(=O)N2CCCC2)cc1OC

# Test system: Micrococcus flavus
# Experiment: Antibacterial activity against Micrococcus flavus ATCC 10240 at […] degC measured after 72 hr by microdilution method
# Format: functional
# Conditions: ATCC 10240, 72 h
# How it was run: as §1
row,Compound,MBC
1,COc1cc(Cc2nnc(Nc3ccccc3)s2)c(S(=O)(=O)N2CCCC2)cc1OC,21.7 µM

# Test system: Proteus mirabilis
# Experiment: Antibacterial activity against Proteus mirabilis at […] degC measured after 72 hr by microdilution method
# Format: functional
# Conditions: not given
# How it was run: as §1
row,Compound,MBC
1,COc1cc(Cc2nnc(Nc3ccccc3)s2)c(S(=O)(=O)N2CCCC2)cc1OC,43.4 µM

# Test system: Pseudomonas aeruginosa
# Experiment: Antibacterial activity against Pseudomonas aeruginosa ATCC 27853 at […] degC measured after 24 hr by microdilution method
# Format: functional
# Conditions: ATCC 27853, 24 h
# How it was run: as §2
row,MIC,Compound
1,21.7 µM,COc1cc(Cc2nnc(Nc3ccccc3)s2)c(S(=O)(=O)N2CCCC2)cc1OC

# Test system: Aspergillus versicolor
# Experiment: Antifungal activity against Aspergillus versicolor ATCC 11730 at 28 degC measured after 72 hr by microdilution method
# Format: functional
# Conditions: ATCC 11730, 72 h
# How it was run: as §3
MIC,Compound,MFC
21.7 µM,COc1cc(Cc2nnc(Nc3ccccc3)s2)c(S(=O)(=O)N2CCCC2)cc1OC,43.4 µM

# Test system: Escherichia coli
# Experiment: Antibacterial activity against Escherichia coli ATCC 35210 at […] degC measured after 24 hr by microdilution method
# Format: functional
# Conditions: ATCC 35210, 24 h
# How it was run: as §2
row,MIC,Compound
1,21.7 µM,COc1cc(Cc2nnc(Nc3ccccc3)s2)c(S(=O)(=O)N2CCCC2)cc1OC

# Test system: Penicillium ochrochloron
# Experiment: Antifungal activity against Penicillium ochrochloron ATCC 9112 at 28 degC measured after 72 hr by microdilution method
# Format: functional
# Conditions: ATCC 9112, 72 h
# How it was run: as §3
MIC,Compound,MFC
21.7 µM,COc1cc(Cc2nnc(Nc3ccccc3)s2)c(S(=O)(=O)N2CCCC2)cc1OC,43.4 µM

# Test system: Salmonella typhimurium
# Experiment: Antibacterial activity against Salmonella enterica subsp. enterica serovar TyphimuriumATCC 13311 at […] degC measured after 72 hr by microdilution method
# Format: functional, Salmonella enterica subsp. enterica serovar Typhimurium
# Conditions: ATCC 13311, 72 h
# How it was run: as §1
row,Compound,MBC
1,COc1cc(Cc2nnc(Nc3ccccc3)s2)c(S(=O)(=O)N2CCCC2)cc1OC,21.7 µM

# Test system: Aspergillus niger
# Experiment: Antifungal activity against Aspergillus niger ATCC 6275 at 28 degC measured after 72 hr by microdilution method
# Format: functional
# Conditions: ATCC 6275, 72 h
# How it was run: as §3
MIC,Compound,MFC
21.7 µM,COc1cc(Cc2nnc(Nc3ccccc3)s2)c(S(=O)(=O)N2CCCC2)cc1OC,43.4 µM

# Test system: Talaromyces funiculosus
# Experiment: Antifungal activity against Talaromyces funiculosus ATCC 36839 at 28 degC measured after 72 hr by microdilution method
# Format: functional
# Conditions: ATCC 36839, 72 h
# How it was run: as §3
MIC,Compound,MFC
21.7 µM,COc1cc(Cc2nnc(Nc3ccccc3)s2)c(S(=O)(=O)N2CCCC2)cc1OC,43.4 µM

# Test system: Trichoderma viride
# Experiment: Antifungal activity against Hypocrea rufa IAM 5061 at 28 degC measured after 72 hr by microdilution method
# Format: functional
# Conditions: IAM 5061, 72 h
# How it was run: as §3
MIC,Compound,MFC
10.9 µM,COc1cc(Cc2nnc(Nc3ccccc3)s2)c(S(=O)(=O)N2CCCC2)cc1OC,21.7 µM

# Test system: Staphylococcus aureus
# Experiment: Antibacterial activity against Staphylococcus aureus ATCC 6538 at […] degC measured after 72 hr by microdilution method
# Format: functional
# Conditions: ATCC 6538, 72 h
# How it was run: as §1
row,Compound,MBC
1,COc1cc(Cc2nnc(Nc3ccccc3)s2)c(S(=O)(=O)N2CCCC2)cc1OC,43.4 µM

# Test system: Aspergillus flavus
# Experiment: Antifungal activity against Aspergillus flavus ATCC 9643 at 28 degC measured after 72 hr by microdilution method
# Format: functional
# Conditions: ATCC 9643, 72 h
# How it was run: as §3
MIC,Compound,MFC
21.7 µM,COc1cc(Cc2nnc(Nc3ccccc3)s2)c(S(=O)(=O)N2CCCC2)cc1OC,43.4 µM

# Test system: Listeria monocytogenes
# Experiment: Antibacterial activity against Listeria monocytogenes NCTC 7973 at […] degC measured after 72 hr by microdilution method
# Format: functional
# Conditions: NCTC 7973, 72 h
# How it was run: as §1
row,Compound,MBC
1,COc1cc(Cc2nnc(Nc3ccccc3)s2)c(S(=O)(=O)N2CCCC2)cc1OC,43.4 µM
